PMI act satM6P – PMI (human) activation, high substrate; P34949; coupled PMI enzyme assay, resazurin fluorescence, 20 min; stronger effect = higher value; 1 = untreated enzyme, 0 = substrate-free blank; activation factor at 20 µM; 0.34% of 190,000 active; AID 1216;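 active means activation factor of 2 or more at 20 µM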
Target sequence (P34949 whole entry, looked up): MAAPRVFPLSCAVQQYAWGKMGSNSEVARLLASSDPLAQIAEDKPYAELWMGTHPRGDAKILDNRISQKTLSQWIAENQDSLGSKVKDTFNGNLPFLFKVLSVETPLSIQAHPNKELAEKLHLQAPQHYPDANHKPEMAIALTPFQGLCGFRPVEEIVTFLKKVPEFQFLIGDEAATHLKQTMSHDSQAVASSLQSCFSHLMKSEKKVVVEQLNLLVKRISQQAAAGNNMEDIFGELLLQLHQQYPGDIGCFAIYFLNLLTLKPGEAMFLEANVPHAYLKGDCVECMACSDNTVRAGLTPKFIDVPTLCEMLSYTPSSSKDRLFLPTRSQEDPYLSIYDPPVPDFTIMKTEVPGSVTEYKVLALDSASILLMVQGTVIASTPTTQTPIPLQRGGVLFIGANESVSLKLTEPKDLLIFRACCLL
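Technique: Diaphorase-driven resazurin-to-resorufin fluorescence, excitation 544, emission 590 nm | Assay system: Human PMI in coupled enzyme assay | Times: Enzyme reaction with compound 20 min at room temperature | Medium: HEPES-buffered pH 7.4 with magnesium and detergent | Reagent: Mannose-6-phosphate 1.0 mM (near-saturating) plus 0.22 mM NADP+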
Lmaj promast – Leishmania major promastigote growth inhibition | inhibition, % at 10 µM | 9% of 200,000 active | Leishmania major promastigotes, resazurin fluorescence viability; in the data active means inhibition above about 50%;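 further: promastigotes grown with compound for 44 hours at 28 °C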
Diaph act CS – diaphorase activation or chemical reduction counter-screen. activation factor at 20 µM. AID 1229. Diaphorase/resazurin coupled assay, resorufin fluorescence, 16 min; stronger effect = higher value; 1 = vehicle wells, 0 = NADH-free wells. 0.005% of 190,000 active;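 active means diaphorase activity raised at least twofold by the compound at 20 µM; inactive means activation factor below 2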
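Material: purified diaphorase enzyme from Clostridium kluyveri / Medium: HEPES pH 7.4 buffer with MgCl2 and Tween 20 / Schedule: enzyme reaction of 16 min at room temperature / Measured by: resorufin fluorescence, excitation 544 nm, emission 590 nm / Evaluation: rise in resorufin formation, marking diaphorase activation or chemical reduction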
PMI act – increases human mannose-6-phosphate isomerase activity; P34949; purified human PMI, coupled resazurin fluorescence, 20 min; stronger effect = higher value; 1 = vehicle control, 0 substrate-free wells; activation factor at 20 µM; 0.005% of 190,000 active;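 active means activation factor of 2 or more at 20 µM, relative to plate controls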
WT yeast gro inh – growth inhibition of WT yeast, mitochondrial fusion screen; mitochondrial fusion phenotypic screen, WT strain; inhibition, % at 10 µM; 2.1% of 190,000 active; AID 1362; in the data active means inhibition above about 58%; tested in S. cerevisiae
Numbers without * were called inactive; . = no result shown. Rows were chosen to be rich in hits. Some 10% of all compounds tested hit in one or more screens of this group.

SMILES | PMI act satM6P | Lmaj promast | Diaph act CS | PMI act | WT yeast gro inh
CCCCCCCOC(=O)C[N+](C)(C)CCOC1CC2CCC1(C)C2(C)C (centres undefined) | 0.9 | 100* | 1.1 | 0.8 | 78*
CCN(CC)C(=O)C(=O)c1cn(CC(=O)N2CCc3ccccc3C2)c2ccccc12 | 1 | 18 | 0.9 | 1 | -5
C=CCc1cc(C)ccc1OCCOCCC(C(=O)OCC)C(=O)OCC | 1 | -3 | 0.9 | 0.9 | 12
O=[N+]([O-])c1ccc(NCCCNS(=O)(=O)c2ccccc2)c(Cl)c1 | 0.9 | 64* | 0.9 | 0.8 | 21
O=S(=O)(Nc1ccc(-n2cccc2)cc1)c1ccc(F)cc1 | 0.9 | -12 | 0.9 | 0.9 | -11
Cc1ccc(-n2cccn2)c(CN2CCCC(C(=O)c3ccc4c(c3)OCO4)C2)c1 (centres undefined) | 1.1 | 31 | 0.8 | 1 | 23
O=C(O)c1cn(-c2ccccc2)nc1-c1ccc(Cl)cc1 | . | -3 | . | . | .
Cc1cc(S(=O)(=O)Nc2ccc(F)cc2)c(C)s1 | 0.9 | 23 | 0.9 | 0.9 | 4
S=C(NCCC1=CCCCC1)NCc1ccco1 | 1 | 0 | 0.8 | 1 | 69*
COc1ccccc1NS(=O)(=O)c1ccc(C)c(NC(=O)c2ccc(S(=O)(=O)N3CCCCCC3)cc2)c1 | 1 | 97* | 0.9 | 0.9 | 8
Cc1cc(C)c(C(=O)CN2C(=O)NC3(CCCCCC3)C2=O)cc1C | 1 | 11 | 1 | 1 | -4
C=CCN(C)CC/C=C1\c2ccccc2CSc2ccccc21 | 1 | 100* | 0.9 | 1 | 11
O=C(CCCCn1c(=O)c2ccccc2n(Cc2ccccc2F)c1=O)NC1CCN(Cc2ccccc2)CC1 | 1 | 72* | 0.8 | 0.9 | -6
CCCCCCCC(=O)N/N=C/c1ccc([N+](=O)[O-])o1 | 1.2 | 91* | 0.9 | 1 | 36
c1ccc(Cn2nnnc2C(c2ccccc2)N2CCN(c3nc4ccccc4s3)CC2)cc1 (centres undefined) | 0.9 | 100* | 0.7 | 0.9 | 23
O=C(N/N=C/c1ccc[nH]1)c1ccc([N+](=O)[O-])cc1 | 0.9 | 79* | 0.9 | 0.9 | 5
COc1ccc2oc(=Nc3ccccc3)c(-c3nc4ccccc4[nH]3)cc2c1 | 0.9 | 14 | 0.9 | 0.8 | 10
Cc1cc(C)c([N+](=O)[O-])cc1NC(=O)CCSc1ccccc1Cl | 0.9 | 55* | 0.8 | 0.9 | -9
Cc1cccc2c(=O)cc(C)n(Cc3ccccc3)c12 | 0.9 | 59* | 0.7 | 0.9 | 18
CC(C)(C)C(=O)Nc1nnc(CC(=O)NCc2ccccc2)s1 | 0.9 | -5 | 0.8 | 0.9 | 7
Fc1ccccc1Cc1noc(CN2CCN(C/C=C/c3ccccc3)CC2)n1 | 0.9 | 85* | 0.9 | 0.9 | 20
Nc1nnc(SCc2ccc([N+](=O)[O-])cc2)s1 | 1 | 1 | 0.9 | 1.2 | -14
O=C(NCCCN1CCOCC1)c1sc2cc(Cl)ccc2c1Cl | 1 | 92* | 0.9 | 1.1 | 32
O=C(Nc1ccccc1N1CCCCC1)c1ccc(Cl)c([N+](=O)[O-])c1 | 1.1 | 17 | 1.1 | 1.1 | 35
Cc1ccc(S(=O)(=O)Nc2ccc(Cl)cc2C(=O)c2ccc(F)cc2)cc1 | 0.9 | 14 | 0.9 | 0.8 | 51
SMILES | PMI act satM6P | Lmaj promast | Diaph act CS | PMI act | WT yeast gro inh
COc1ccc(-n2cnnc2SCC(=O)Nc2ccc(N3CCOCC3)cc2)cc1 | 0.7 | 52* | 0.8 | 0.9 | 0
N/C(Cc1ccc(Cl)cc1Cl)=N\OC(=O)Cc1ccc(Cl)cc1 | 1 | 46 | 0.9 | 0.8 | 56
CCN(c1ccccc1)S(=O)(=O)c1ccc(C(=O)Oc2ccc(C(C)=O)cc2)cc1 | 0.8 | 50* | 0.9 | 0.8 | -3
O=C(/C=C/c1ccc(Cl)cc1)NC(=S)Nc1ccc(CN2CCOCC2)cc1 | 0.9 | 4 | 0.9 | 0.8 | -17
CC[C@@H](C)[C@@H](C(=O)N1CCN(C(=O)OC(C)(C)C)CC1)n1cc(CCCCNC(=O)OC(C)(C)C)nn1 | 1 | -1 | 0.8 | 1 | -6
O=C(N/N=C/c1ccc([N+](=O)[O-])s1)c1ccccc1Br | 1.1 | 100* | 1 | 1.2 | 7
Cc1ccc(-n2c(-c3ccccc3)c[n+]3c2CCc2ccccc2-3)c(C)c1 | 1.1 | 101* | 0.8 | 1.1 | 14
Cn1nc(C(F)(F)F)cc1C(=O)NC1CCCCCC1 | 1 | 4 | 0.9 | 1.1 | 4
COc1ccc(NC(=S)N2CCN(C(c3ccccc3)c3ccccc3)CC2)c(OC)c1 | 1 | 9 | 1 | 1 | 69*
COc1ccc(C(=O)N2CCC(N3CCN(c4ccccc4)CC3)CC2)cc1 | 1 | 91* | 0.8 | 1 | -6
Nc1c(C(=O)OCC2CCCO2)c2nc3ccccc3nc2n1C1CCCC1 (centres undefined) | 0.9 | 51* | 0.7 | 0.8 | -4
Cc1ccc(C(CC(=O)O)Nc2nc(N3CCOCC3)nc(N3CCOCC3)n2)cc1 (centres undefined) | 1.3 | -4 | 1 | 1.3 | -3
CN1CCN(C(=O)c2cnn3c2NC(c2ccccc2)CC3C(F)(F)F)CC1 (centres undefined) | 0.9 | 3 | 0.9 | 0.9 | 5
O=C(c1ccco1)N1CCN(c2c([N+](=O)[O-])nn(-c3cccc(Cl)c3)[n+]2[O-])CC1 | 1.1 | 30 | 1 | 1.1 | 14
C#CCn1c(=NC(=O)c2ccc(Br)s2)sc2cccc(OC)c21 | 1 | 10 | 1.2 | 0.9 | 13
COc1c(OC(C)=O)ccc(/C=C/c2ccc3cccc(OCc4ccccc4)c3n2)c1[N+](=O)[O-] | 0.9 | 62* | 0.8 | 0.8 | 9
CC1CC2=C(NC(=S)NC2c2ccccc2F)/C(=C/c2ccccc2F)C1 (centres undefined) | 1.6 | 24 | 0.9 | 1.4 | 80*
NNC(=O)CCc1ccc(S(=O)(=O)N2CCOCC2)cc1 | 1 | 4 | 0.9 | 1 | -4
CN1CCN(C(c2cccc(C(F)(F)F)c2)c2nnnn2Cc2ccccc2)CC1 (centres undefined) | 1 | 3 | 0.9 | 1 | -3
COc1ccc(-n2c(C)nc3cc(C(=O)NCc4ccc5c(c4)OCO5)ccc32)cc1 | 1 | 83* | 0.8 | 0.9 | 18
CC1CCCN(C(=O)COc2ccc(Nc3ccccc3)cc2)C1 (centres undefined) | 0.9 | 27 | 1 | 1.1 | -2
Fc1cccc(Nc2nc(-c3ccncc3)nc3ccccc23)c1 | 1.1 | 61* | 1 | 1 | 45
O=[N+]([O-])c1cc(/C=N/O)ccc1Oc1cccc(Cl)c1 | 0.9 | 2 | 0.8 | 0.9 | 72*

High-throughput results (PubChem)
